{"data": "Measured values collected from several papers", "organism": "Staphylococcus aureus", "observed": "microbial growth", "note": "Protocols differ between the studies behind these lines."}
{"SMILES": "CCCCCCCC(=O)Oc1c(C)c(O)c(C(=O)/C=C/c2ccccc2)c(OC)c1C", "method": "broth dilution", "strain": "ATCC25923", "MIC": "> 5000 µg/mL"}
{"SMILES": "O=C1C=CC(=O)c2c1ccc1c2[nH]c2ccccc21", "strain": "ATCC29213", "MIC": "4 µg/mL"}
{"SMILES": "O=C1NC(=S)N/C1=C\\c1ccc(-c2ccc(N(c3ccccc3)c3ccccc3)cc2)c2ccccc12", "method": "broth dilution", "strain": "ATCC6538", "MIC": "> 1000 µg/mL"}
{"SMILES": "C/C=C(\\C)c1cc(O)c(C)c(OC(=O)c2c(C)cc(O)c(Cl)c2O)c1", "strain": "MRSA", "MIC": "8 µg/mL"}
{"SMILES": "c1ccc2c(-c3cnn4cc(-c5ccc(N6CCNCC6)cc5)cnc34)ccnc2c1", "strain": "NCTC8325", "MIC": "> 30 µM"}
{"SMILES": "FC(F)(F)c1cc(-c2nnc(Sc3cc(Cl)nc(Sc4ccccc4)n3)[nH]2)cc(C(F)(F)F)c1", "strain": "83254", "MIC": "1.6 µM"}
{"SMILES": "Oc1ccc(-c2nc(-c3ccc(F)cc3)c(-c3ccncc3)[nH]2)cc1", "strain": "NCTC8325", "MIC": "> 30 µM"}
{"SMILES": "Cc1cc(C)cc(NC(=O)CN(C)S(=O)(=O)c2ccc3[nH]c4c(c3c2)CCCC4)c1", "MIC": "> 128 µg/mL"}
{"SMILES": "O=C(CCCCCCCCCC[P+](c1ccccc1)(c1ccccc1)c1ccccc1)Nc1ccc(O)c(O)c1.[Br-]", "method": "broth dilution", "strain": "ATCC43300 MRSA", "time": "18 h", "MIC": "16 µg/mL"}
{"SMILES": "O=C(O)CN1C(=O)/C(=C/c2ccc(-c3ccc(N(c4ccccc4)c4ccccc4)cc3)c3ccccc23)NC1=S", "method": "broth dilution", "strain": "ATCC6538", "MIC": "> 1000 µg/mL"}
{"SMILES": "Cc1ccc2nc(-c3cccc(O)c3)[nH]c2c1", "method": "broth dilution", "strain": "ATCC29213 MSSA", "MIC": "32 µg/mL"}
{"SMILES": "CNC(=O)c1ccccc1Sc1ccc2c(/C=C/c3ccccn3)n[nH]c2c1", "strain": "NCTC8325", "MIC": "> 30 µM"}
{"SMILES": "CC1=NN(CNC(=O)c2ccccn2)C(=O)C1=NNn1c(-c2ccccc2)nc2ccccc2c1=O", "method": "broth dilution", "time": "24 h", "MIC": "52 µM"}
{"SMILES": "O=C(Cc1ccc(O)c(O)c1)NCCCCCCCC[P+](c1ccccc1)(c1ccccc1)c1ccccc1.[Br-]", "method": "broth dilution", "strain": "ATCC43300 MRSA", "time": "18 h", "MIC": "> 32 µg/mL"}
{"SMILES": "COC(=O)Nc1ccc(-c2nc(N3CCOCC3)c3cnn(C4CCN(Cc5cccnc5)CC4)c3n2)cc1", "strain": "NCTC8325", "MIC": "> 30 µM"}
{"SMILES": "COc1cccc(NCc2ccc(Oc3ccccn3)cc2)c1", "MIC": "1.6 µg/mL"}
{"SMILES": "CC(C)Oc1c(NC(=O)c2ccc(NC(=O)[C@H](CC(N)=O)NC(=O)c3ccc(NC(=O)c4cccc([N+](=O)[O-])c4)cc3)cc2)ccc(C(=O)Nc2ccc(C(=O)O)cc2)c1O", "strain": "ATCC29213", "MIC": "> 64 µg/mL"}
{"SMILES": "c1ccc2[nH]c(-c3ccncc3)nc2c1", "method": "broth dilution", "strain": "ATCC29213 MSSA", "MIC": "128 µg/mL"}
{"SMILES": "CCOc1ccc(-c2nc3cc(-c4nc5cc(N6CCN(C)CC6)ccc5[nH]4)ccc3[nH]2)cc1", "method": "broth dilution", "strain": "29213", "time": "24 h", "MIC": "2 to 4 µg/mL"}
{"SMILES": "CC(C)Oc1c(NC(=O)c2ccc(NC(=O)[C@H](CC(N)=O)NC(=O)c3ccc(NC(=O)c4ccccc4[N+](=O)[O-])cc3)cc2)ccc(C(=O)Nc2ccc(C(=O)O)cc2)c1O", "strain": "ATCC29213", "MIC": "> 64 µg/mL"}
{"SMILES": "CC(=O)NC[C@H]1CN(c2ccc(N3CCOCC3)c(F)c2)C(=O)O1", "method": "broth dilution", "strain": "MRSA NRS383 USA200", "setting": "drug-resistant strain", "MIC": "2 µg/mL"}
{"SMILES": "COc1cccc(-c2nc3ccc(C)cc3[nH]2)c1", "method": "broth dilution", "strain": "ATCC29213 MSSA", "MIC": "128 µg/mL"}
{"SMILES": "O=C(O)CN1C(=O)/C(=C/c2ccc(-c3ccc(N(c4ccccc4)c4ccccc4)cc3)c3ccccc23)SC1=S", "method": "broth dilution", "strain": "ATCC43300", "MIC": "1000 µg/mL"}
{"SMILES": "O=C(COC(=O)c1n[nH]c2ccccc12)Nc1ccc(N2CCCCC2)cc1", "MIC": "> 128 µg/mL"}
{"SMILES": "Cc1ccc(C)n1-c1ccc(-c2nnc(-c3ccc(Br)cc3)[nH]2)cc1", "method": "broth dilution", "strain": "ATCC11632", "time": "18 h", "MIC": "1 µg/mL"}
{"SMILES": "CC(C)Oc1c(NC(=O)c2ccc(NC(=O)[C@H](CC(N)=O)NC(=O)c3ccc(NC(=O)CCc4ccc(C#N)cc4)cc3)cc2)ccc(C(=O)Nc2ccc(C(=O)O)cc2)c1O", "strain": "ATCC29213", "MIC": "> 64 µg/mL"}
{"SMILES": "C[n+]1c(/C=C/c2c[nH]c3ccccc23)cc(/C=C2\\Sc3ccccc3N2CCCN2CCOCC2)c2ccccc21.[I-]", "method": "broth dilution", "strain": "ATCCBAA44", "MIC": "8 µg/mL"}
{"SMILES": "C/C=C(\\C)c1cc(OC(=O)c2c(C)c(Cl)c(O)c(Cl)c2O)c(C)c(O)c1C(=O)O", "method": "broth dilution", "strain": "16162", "MIC": "64 µg/mL"}
{"SMILES": "Cc1cc(Nc2ncnc3ccc(NC4=NC(C)(C)CO4)cc23)ccc1Oc1ccn2ncnc2c1", "strain": "NCTC8325", "MIC": "> 30 µM"}
{"SMILES": "C[n+]1c(/C=C/c2ccc(O)cc2)cc(/C=C2\\Sc3ccccc3N2CCCN2CCCC2)c2ccccc21.[I-]", "method": "broth dilution", "strain": "ATCCBAA44", "MIC": "32 µg/mL"}
{"SMILES": "Clc1ccc(-c2nc3ccccc3n2Cc2ccccc2)cc1", "method": "broth dilution", "strain": "ATCC29213 MSSA", "MIC": "64 µg/mL"}
{"SMILES": "O=C1NC(=S)N/C1=C\\c1c2ccccc2c(-c2ccc(N(c3ccccc3)c3ccccc3)cc2)c2ccccc12", "method": "broth dilution", "strain": "ATCC6538", "MIC": "> 1000 µg/mL"}
{"SMILES": "Cc1ccc2nc(-c3cc(Br)ccc3O)[nH]c2c1", "method": "broth dilution", "strain": "ATCC29213 MSSA", "MIC": "64 µg/mL"}
{"SMILES": "Cc1ccc(C)n1-c1ccc(-c2nnc(-c3ccc(O)cc3)[nH]2)cc1", "method": "broth dilution", "strain": "ATCC11632", "time": "18 h", "MIC": "8 µg/mL"}
{"SMILES": "CC(C)Oc1c(NC(=O)c2ccc(NC(=O)[C@H](CC(N)=O)NC(=O)c3ccc(NC(=O)c4ccc([N+](=O)[O-])c5cccnc45)cc3)cc2)ccc(C(=O)Nc2ccc(C(=O)O)cc2)c1O", "strain": "ATCC29213", "MIC": "> 64 µg/mL"}
{"SMILES": "Cc1ccc2nc(-c3cccc([N+](=O)[O-])c3)[nH]c2c1", "method": "broth dilution", "strain": "ATCC29213 MSSA", "MIC": "64 µg/mL"}
{"SMILES": "Cc1cc(C#N)ccc1C(=O)Nc1ccc(C(=O)N[C@@H](CC(N)=O)C(=O)Nc2ccc(C(=O)Nc3ccc(C(=O)Nc4ccc(C(=O)O)cc4)c(O)c3OC(C)C)cc2)cc1", "strain": "ATCC29213", "MIC": "64 µg/mL"}
{"SMILES": "Nc1nccc(Oc2ccc(NC(=O)c3c[nH]cc(-c4ccc(F)cc4)c3=O)cc2F)c1Cl", "strain": "NCTC8325", "MIC": "> 30 µM"}
{"SMILES": "O=C1NC(=S)S/C1=C\\c1ccc(-c2ccc(N(c3ccccc3)c3ccccc3)cc2)c2ccccc12", "method": "broth dilution", "strain": "ATCC43300", "MIC": "1000 µg/mL"}
{"SMILES": "O=C(Nc1ccccc1F)c1ccccc1O", "method": "broth dilution", "strain": "ATCC29213", "MIC": "32 µg/mL"}
{"SMILES": "O=C(Nc1ccc(Cl)c(C(F)(F)F)c1)N1CCc2ccccc2C1", "strain": "NCTC8325", "time": "24 h", "MIC": "30 µM"}
{"SMILES": "CC1(C)S[C@@H]2[C@H](NC(=O)[C@H](N)c3ccccc3)C(=O)N2[C@H]1C(=O)O", "method": "broth dilution", "strain": "745524", "MIC": "4 µg/mL"}
{"SMILES": "CCCCCCCCCCCC(=O)Oc1c(C)c(O)c(C(=O)/C=C/c2ccccc2)c(OC)c1C", "method": "broth dilution", "strain": "ATCC25923", "MIC": "5000 µg/mL"}
{"SMILES": "CN(C)[C@@H]1C(O)=C(C(N)=O)C(=O)[C@@]2(O)C(O)=C3C(=O)c4c(O)cccc4[C@@](C)(O)[C@H]3C[C@@H]12", "strain": "129", "setting": "clinical isolate", "MIC": "≤ 0.1 µM"}
{"SMILES": "Oc1cccc(-c2nc3ccccc3[nH]2)c1", "method": "broth dilution", "strain": "ATCC29213 MSSA", "MIC": "64 µg/mL"}
{"SMILES": "CC(C)(O/N=C(\\C(=O)N[C@@H]1C(=O)N2C(C(=O)[O-])=C(C[n+]3ccccc3)CS[C@H]12)c1csc(N)n1)C(=O)O", "method": "broth dilution", "strain": "MRSA", "time": "18 h", "setting": "clinical isolate", "MIC": "64 µg/mL"}
{"SMILES": "COc1cc(OC)c2cc(C(=O)NCc3ccc(Br)cc3)cc(O)c2c1", "method": "broth dilution", "strain": "ATCC29213 MSSA", "MIC": "32 µg/mL"}
{"SMILES": "CN[C@H](CC(C)C)C(=O)N[C@H]1C(=O)N[C@@H](CC(N)=O)C(=O)N[C@H]2C(=O)N[C@H]3C(=O)N[C@H](C(=O)N[C@H](C(=O)O)c4cc(O)cc(O)c4-c4cc3ccc4O)[C@H](O)c3ccc(c(Cl)c3)Oc3cc2cc(c3O[C@@H]2O[C@H](CO)[C@@H](O)[C@H](O)[C@H]2O[C@H]2C[C@](C)(N)[C@H](O)[C@H](C)O2)Oc2ccc(cc2Cl)[C@H]1O", "method": "broth dilution", "strain": "16162", "MIC": "0.5 µg/mL"}
{"SMILES": "CCCCCCC#Cc1cncc(-c2nnc(SCc3ccc(Cl)cc3)n2C)c1", "strain": "MRSA", "setting": "drug-resistant strain", "MIC": "≥ 20 µg/mL"}
{"SMILES": "Cc1ccc(NCc2ccc(Oc3ccccn3)cc2)cc1", "MIC": "1.8 µg/mL"}
{"SMILES": "Cc1ccc2nc(-c3ccc(Cl)cc3)[nH]c2c1", "method": "broth dilution", "strain": "ATCC29213 MSSA", "MIC": "256 µg/mL"}
{"SMILES": "FC(F)c1nc2ccccc2n1-c1nc(N2CCOCC2)nc(N2CCOCC2)n1", "strain": "NCTC8325", "MIC": "> 30 µM"}
{"SMILES": "CC1=NN(CNc2ccc(Cl)cc2)C(=O)C1=NNn1c(-c2ccccc2)nc2ccccc2c1=O", "method": "broth dilution", "time": "24 h", "MIC": "51.5 µM"}
{"SMILES": "CC(C)Oc1c(NC(=O)c2ccc(NC(=O)[C@H](CC(N)=O)NC(=O)c3ccc(NC(=O)c4ccc5c(c4)COC5=O)cc3)cc2)ccc(C(=O)Nc2ccc(C(=O)O)cc2)c1O", "strain": "ATCC29213", "MIC": "1 µg/mL"}
{"SMILES": "COC(=O)/C(C#N)=C1\\Nc2ccccc2O1", "MIC": "> 128 µg/mL"}
{"SMILES": "C/C=C(\\C)c1cc(O)c(C)c(OC(=O)c2c(C)c(Cl)c(O)c(Cl)c2O)c1", "method": "broth dilution", "strain": "16162", "MIC": "2 µg/mL"}
{"SMILES": "O=C(CCCN1CCC(O)(c2ccc(Cl)cc2)CC1)c1ccc(Br)cc1", "MIC": "> 128 µg/mL"}
{"SMILES": "NC[C@H]1O[C@H](O[C@H]2[C@H](O)[C@@H](O[C@H]3O[C@H](CO)[C@@H](O)[C@H](N)[C@H]3O)[C@H](N)C[C@@H]2N)[C@H](N)C[C@@H]1O", "strain": "147", "setting": "clinical isolate", "MIC": "6.25 µM"}
